Laboratory results: PMC11904594 (Current Research in Microbial Sciences, 2025)
Peptide text beside a SMILES is read from it.

Legend:
[1] = tested on: 11 bacterial strains (S. aureus, P. aeruginosa, A. baumannii, K. pneumoniae, E. coli); test: Antimicrobial activity screening, summary over groups of strains; type: cell-based; details: 50 µg/ml screen
A. baumannii ATCC 19606 = test: Antimicrobial activity screening; type: cell-based, Acinetobacter baumannii; details: 50 µg/ml screen
[2] = tested on: Galleria mellonella larvae; test: In vivo toxicity in Galleria mellonella larvae; details: G. mellonella larvae, N=10 per group
Outline: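 Sixth-instar Galleria mellonella larvae (200–300 mg) were held in sawdust at 4 °C until use. Groups of ten were injected with 10 μl of test compound, colistin or 0.9 % NaCl saline control into the second rear proleg, then kept at 30 °C.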

## CC[C@H](C)[C@H](NC(=O)[C@@H](CCCCN)NC(=O)[C@H](CCCCN)NC(=O)[C@H](Cc1ccccc1)NC(=O)[C@H](CC(C)C)NC(=O)[C@H](CCCCN)NC(=O)[C@@H](N)CCCCN)C(=O)N[C@@H](CC(C)C)C(=O)N[C@@H](CCCCN)C(=O)N[C@@H](Cc1ccc(O)cc1)C(=O)N[C@@H](CC(C)C)C(N)=O [BP146]
[1]
  growth reduction in all strains except P. aeruginosa ST175–1: at least 89%

## CC[C@H](C)[C@H](NC(=O)[C@H](CCCCN)NC(=O)[C@H](CCCCN)NC(=O)[C@H](Cc1c[nH]cn1)NC(=O)[C@H](CC(C)C)NC(=O)[C@H](CCCCN)NC(=O)[C@H](Cc1ccccc1)NS(=O)(=O)c1ccc(C)cc1)C(=O)N[C@@H](CC(C)C)C(=O)N[C@@H](CCCCN)C(=O)N[C@H](C(=O)N[C@@H](CC(C)C)C(N)=O)C(C)C [BP275] (HELM PEPTIDE1{[Cc1ccc(S(=O)(=O)[*:2])cc1].F.K.L.H.K.K.I.L.K.V.L.[am]}$$$$V2.0)
A. baumannii ATCC 19606
  growth inhibition against A. baumannii ATCC 19,606: ≥ 93%

## CCCC(=O)NCCCC[C@H](NC(=O)[C@@H](NC(=O)[C@H](CCCCN)NC(=O)[C@H](CCCCN)NC(=O)[C@@H](Cc1ccccc1)NC(=O)[C@H](CC(C)C)NC(=O)[C@H](CCCCN)NC(=O)[C@H](CCCCN)NC(C)=O)[C@@H](C)CC)C(=O)N[C@@H](CCCCN)C(=O)N[C@@H](Cc1ccc(O)cc1)C(=O)N[C@@H](CC(C)C)C(N)=O [BP474]
A. baumannii ATCC 19606
  growth inhibition against A. baumannii ATCC 19,606: ≥ 93%

## Colistin
[2]; 50 µg/larvae (10 μl of 5 mg/ml), 30 °C
  mortality after 24h: 50%
[2]; 10 μl injected, viability at 48h
  LD50: 5 mg/mL
